One data set concerns KB. Description: Cytotoxicity against human KB cells after 72 hrs by SRB assay. The format is functional, cell-based. A general note: In SRB staining, fixed cells bind dye roughly in proportion to their protein.
Data set [1] is described as follows: Solubility of the compound in water. The format is physicochemical. The note with it: buffer.
A short description of data set [2]: Ratio of IC50 for compound to ratio of IC50 for DiMIQ for BALB mouse 3T3 cells. The format is cell-based. The conditions noted are these: read-out: Ratio IC50.
Another data set deals with MCF7. Description: Cytotoxicity against human MCF7 cells after 72 hrs by SRB assay. The format is functional, cell-based. The note with it: MCF7, 72 h. A digest of the protocol:
(§1)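 IC50 is the compound concentration giving 50% inhibition of cell proliferation. It was determined on normal mouse BALB/3T3 fibroblasts and on human A549, MCF-7 and LoVo cancer lines, with doxorubicin hydrochloride and DiMIQ as reference compounds.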

For another data set, the system named is A549. Description: Cytotoxicity against human A549 cells after 72 hrs by SRB assay. The format is functional, cell-based. The note with it: A549, 72 h. A digest of the protocol:
as §1

The subject of another data set is LoVo. In words: Cytotoxicity against human LoVo cells after 72 hrs by SRB assay. The format is functional, cell-based. A digest of the protocol: as §1
Data set [3] concerns Lewis lung carcinoma cell line. Description: Antineoplastic activity against mouse LLC cells xenografted in C57BL/6 mouse assessed as tumor growth inhibition at 30 mg/kg/day, ip administered on day 9 to day 12 of tumor implantation measured on day 23. The format is functional. The conditions noted are these: route intraperitoneal, read-out: TGI. The method in brief:
(§2)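 Mice bore Lewis lung carcinoma (LLC) inoculated subcutaneously and received test agents intraperitoneally at 15–50 mg kg⁻¹ day⁻¹ from day 9 or day 10. A single 100 mg/kg cyclophosphamide dose was the cytostatic control. Tumor growth was followed as the group median, and TGI% was calculated from medians versus untreated controls. Significance was tested by nonparametric Kruskal–Wallis multiple comparison, p < 0.05.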

Data set [4] has as its system Lewis lung carcinoma cell line. In words: Antineoplastic activity against mouse LLC cells xenografted in C57BL/6 mouse assessed as tumor growth inhibition at 30 mg/kg/day, ip administered on day 9 to day 12 of tumor implantation measured on day 11. The format is functional. The note with it: route intraperitoneal, read-out: TGI. A digest of the protocol:
as §2

Data set [5] has as its system Lewis lung carcinoma cell line. In words: Antineoplastic activity against mouse LLC cells xenografted in C57BL/6 mouse assessed as tumor growth inhibition at 15 mg/kg/day, ip administered on day 9 to day 13 of tumor implantation measured on day 18. The format is functional. The conditions noted are these: route intraperitoneal, read-out: TGI. A digest of the protocol:
as §2

Data set [6] has as its system Lewis lung carcinoma cell line. In words: Antineoplastic activity against mouse LLC cells xenografted in C57BL/6 mouse assessed as tumor growth inhibition at 15 mg/kg/day, ip administered on day 9 to day 13 of tumor implantation measured on day 11. The format is functional. The conditions noted are these: route intraperitoneal, read-out: TGI. A digest of the protocol:
as §2

For data set [7], the system named is Lewis lung carcinoma cell line. Description: Antineoplastic activity against mouse LLC cells xenografted in C57BL/6 mouse assessed as tumor growth inhibition at 15 mg/kg/day, ip administered on day 9 to day 13 of tumor implantation measured on day 16. The format is functional. The conditions noted are these: route intraperitoneal, read-out: TGI. The method in brief:
as §2

Data set [8] relates to Mus musculus. Description: Toxicity in C57BL/6 mouse xenografted with mouse LLC cells assessed as body weight loss at 15 mg/kg/day, sc administered on day 9 to day 13 of tumor implantation. The note with it: in vivo. Also noted: route subcutaneous. The format is organism-based. The method in brief: (§3)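 Body weight was tracked in C57BL/6 mice bearing subcutaneously inoculated LLC during therapy given daily from day 9 to day 13. A single 100 mg/kg dose of cyclophosphamide served as the cytostatic control group.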

The subject of data set [9] is Mus musculus. Description: Toxicity in C57BL/6 mouse xenografted with mouse LLC cells at 30 mg/kg/day, ip administered on day 9 to day 12 of tumor implantation. The format is organism-based. Also noted: route intraperitoneal. The note with it: in vivo. A digest of the protocol: (§4)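 Mouse Lewis lung carcinoma (LLC) cells inoculated sc into mice. Daily dosing from day 9: 15 mg kg⁻¹ day⁻¹ through day 13 or 30 mg kg⁻¹ day⁻¹ through day 12; 25 or 50 mg kg⁻¹ day⁻¹ through day 13. Route is given as ip in tables and text but sc in figure legends. Body weight monitored for loss alongside tumor growth. Single 100 mg/kg cyclophosphamide dose as cytostatic control.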

The nature of data set [10]: Octanol-water partition coefficient, log P of the compound in citric buffer at pH 2.5 by spectrophotometric analysis. The format is physicochemical. A digest of the protocol: (§5)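 Octanol–water partitioning, with log P defined as log(C_octanol/C_water). Compound in the aqueous phase was measured spectrophotometrically, and octanol content was obtained by subtracting the supernatant concentration from the total. Values are the mean of two independent experiments, each run in triplicate.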

In data set [11] the test system is Mus musculus. In words: Toxicity in C57BL/6 mouse xenografted with mouse LLC cells assessed as body weight loss at 50 mg/kg/day, sc administered on day 9 to day 13 of tumor implantation. The format is organism-based. Also on record: route subcutaneous. The note with it: in vivo. A digest of the protocol:
as §4

Data set [12] deals with Lewis lung carcinoma cell line. Description: Antineoplastic activity against mouse LLC cells xenografted in C57BL/6 mouse assessed as tumor growth inhibition at 15 mg/kg/day, ip administered on day 9 to day 13 of tumor implantation measured on day 14. The note with it: route intraperitoneal, read-out: TGI. The format is functional. The method in brief:
as §2

The subject of data set [13] is Lewis lung carcinoma cell line. In words: Antineoplastic activity against mouse LLC cells xenografted in C57BL/6 mouse assessed as tumor growth inhibition at 30 mg/kg/day, ip administered on day 9 to day 12 of tumor implantation measured on day 18. The format is functional. The note with it: route intraperitoneal, read-out: TGI. A digest of the protocol: as §2
Data set [14] in a line: Dissociation constant, pKa of the compound in PBS buffer at 5 uM at pH 2 to 10 by UV-spectrophotometric analysis. The format is physicochemical. The method in brief:
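UV spectrophotometric titration at a final compound concentration of 5 μM. At this concentration the absorbance–concentration relationship stayed linear. pKa was read from spectral changes across pH.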

In data set [15] the test system is Mus musculus. In words: Toxicity in C57BL/6 mouse xenografted with mouse LLC cells assessed as body weight loss at 15 mg/kg/day, ip administered on day 9 to day 13 of tumor implantation. The format is organism-based. Also noted: route intraperitoneal. The note with it: in vivo. The method in brief:
as §3

In data set [16] the test system is Mus musculus. In words: Toxicity in C57BL/6 mouse xenografted with mouse LLC cells assessed as body weight loss at 30 mg/kg/day, ip administered on day 9 to day 12 of tumor implantation. Also on record: route intraperitoneal. The format is organism-based. The note with it: in vivo. The method in brief: as §4
In data set [17] the test system is Lewis lung carcinoma cell line. Description: Antineoplastic activity against mouse LLC cells xenografted in C57BL/6 mouse assessed as tumor growth inhibition at 30 mg/kg/day, ip administered on day 9 to day 12 of tumor implantation measured on day 16. The format is functional. The note with it: route intraperitoneal, read-out: TGI. The method in brief: as §2

In data set [18] the test system is Lewis lung carcinoma cell line. In words: Antineoplastic activity against mouse LLC cells xenografted in C57BL/6 mouse assessed as tumor growth inhibition at 15 mg/kg/day, ip administered on day 9 to day 13 of tumor implantation measured on day 21. The format is functional. The note with it: route intraperitoneal, read-out: TGI. The method in brief:
as §2

For data set [19], the system named is Lewis lung carcinoma cell line. In words: Antineoplastic activity against mouse LLC cells xenografted in C57BL/6 mouse assessed as tumor growth inhibition at 30 mg/kg/day, ip administered on day 9 to day 12 of tumor implantation measured on day 14. The format is functional. The note with it: route intraperitoneal, read-out: TGI. A digest of the protocol:
as §2

Data set [20] is described as follows: Octanol-water partition coefficient, log P of the compound in PBS buffer at pH 7.4 by spectrophotometric analysis. The format is physicochemical. A digest of the protocol:
as §5

Data set [21] deals with Lewis lung carcinoma cell line. Description: Antineoplastic activity against mouse LLC cells xenografted in C57BL/6 mouse assessed as tumor growth inhibition at 30 mg/kg/day, ip administered on day 9 to day 12 of tumor implantation measured on day 21. The format is functional. The conditions noted are these: route intraperitoneal, read-out: TGI. A digest of the protocol: as §2

Data set [22] has as its system Lewis lung carcinoma cell line. In words: Antineoplastic activity against mouse LLC cells xenografted in C57BL/6 mouse assessed as tumor growth inhibition at 15 mg/kg/day, ip administered on day 9 to day 13 of tumor implantation measured on day 23. The format is functional. The conditions noted are these: route intraperitoneal, read-out: TGI. The method in brief:
as §2

In data set [23] the test system is Mus musculus. In words: Toxicity in C57BL/6 mouse xenografted with mouse LLC cells assessed as body weight loss at 30 mg/kg/day, sc administered on day 9 to day 12 of tumor implantation. Also on record: route subcutaneous. The format is organism-based. The note with it: in vivo. The method in brief:
as §4

Data set [24] has as its system Mus musculus. Description: Toxicity in C57BL/6 mouse xenografted with mouse LLC cells at 15 mg/kg/day, ip administered on day 9 to day 13 of tumor implantation. The format is organism-based. Also noted: route intraperitoneal. The conditions noted are these: in vivo. A digest of the protocol: as §4

Structures can show the parent of a compound that is named as a salt.

In the data set with KB, `Cc1c2ccccc2nc2c1c1cc(NC(=O)[C@@H](N)CO)ccc1n2C` registered an IC50 of 5960 nM.

As to `Cc1c2c3cc(NC(=O)CNC(=O)[C@@H](N)Cc4cnc[nH]4)ccc3nc-2n(C)c2ccccc12.Cl`, the solubility result in [1] is reported as “soluble”. Inhibition with KB was half-maximal at 3640 nM (IC50).

Molecule `Cc1c2ccccc2nc2c1c1cc(NC(=O)[C@@H]3CCCN3)ccc1n2C` registered an IC50 with KB of 4390 nM.

As to `Cc1c2c3cc(NC(=O)[C@@H]4CCCN4C(=O)CN)ccc3nc-2n(C)c2ccccc12.Cl.Cl`, the selectivity ratio in data set [2] stood at 5. The solubility result in data set [1] was “soluble”. The half-inhibitory concentration (IC50) was 1130 nM in the data set on MCF7, 860 nM with A549, 700 nM with KB and 440 nM with LoVo.

Regarding `Cc1c2c3cc(NC(=O)[C@@H]4CCCN4)ccc3nc-2n(C)c2ccccc12.Cl.Cl`, the inhibition in vivo at 30 mg/kg/day was 41.1% in [3]; 61.2% in data set [4]; 50% in data set [13]; 75.8% in [17]; 74% in [19]; 37.9% in data set [21]. Besides, the inhibition in vivo at 15 mg/kg/day in data set [5] was 8.38%; in data set [6], 42%; in data set [7], 47.7%; in data set [12], 42.6%; in data set [18] it was 0%; in data set [22], 24.6%. Moreover, the Activity result in the data set with Mus musculus [8] is given as “<= 15%”; in the data set on Mus musculus [9], “Toxic”; in the data set on Mus musculus [11], “<= 15%”; in the data set on Mus musculus [15] it was “<= 15%”; with Mus musculus [16], “<= 15%”; in the data set with Mus musculus [23], “<= 15%”. For the same molecule, in the data set on Mus musculus [24], the Activity result is reported as “Toxic”. Further, the logP in [10] is reported as -1.9. Besides, in data set [2], the selectivity ratio was 5. The solubility entry in [1] was “soluble”. Further, the pKa at 5 µM in data set [14] stood at 7.2. Besides, the IC50 was determined as 820 nM in the data set on MCF7, 480 nM in the data set on A549, 420 nM in the data set on KB and 810 nM with LoVo. Also, the logD in data set [20] stood at 1.4.

As for `COc1cccc2c1C(=O)c1c(O)c3c(c(O)c1C2=O)C[C@@](O)(C(=O)CO)C[C@@H]3O[C@H]1C[C@H](N)[C@H](O)[C@H](C)O1` [DOXORUBICIN HYDROCHLORIDE], the IC50 is 440 nM in the data set with MCF7, 840 nM in the data set on KB and 110 nM in the data set with LoVo.

One may read the IC50 as the concentration at which inhibition is half-maximal. A higher IC50 goes with weaker potency. Usually logP stands for a log measure of how a compound divides between an organic and an aqueous phase. A lower logP goes with a more hydrophilic compound. By pKa is commonly meant the pH at which an ionisable group is half protonated. Lower therefore signals a group that gives up its proton readily. In general, logD refers to lipophilicity at a set pH, counting ionised and neutral species.

The values above are taken from ChEMBL document CHEMBL2146434, “Synthesis and biological evaluation of new amino acid and dipeptide derivatives of neocryptolepine as anticancer agents” (J Med Chem, 2012).
